Data reported in ChEMBL document CHEMBL4400542, “Epidermal Growth Factor Receptor-Targeted Multifunctional Photosensitizers for Bladder Cancer Imaging and Photodynamic Therapy” (J Med Chem, 2019).
Calls of active or inactive are those of the source. The rule behind the calls is not given here.

Columns and labels:
[1] = biological target: Epidermal growth factor receptor (Homo sapiens) (UniProt P00533); assay: Inhibition of EGFR autophosphorylation at Ty1068 in human T24 cells at 1 uM followed by PDT and measured after 24 hrs by Western blot analysis; type: cell-based
Epidermal growth factor receptor (Homo sapiens), sequence (P00533 whole entry): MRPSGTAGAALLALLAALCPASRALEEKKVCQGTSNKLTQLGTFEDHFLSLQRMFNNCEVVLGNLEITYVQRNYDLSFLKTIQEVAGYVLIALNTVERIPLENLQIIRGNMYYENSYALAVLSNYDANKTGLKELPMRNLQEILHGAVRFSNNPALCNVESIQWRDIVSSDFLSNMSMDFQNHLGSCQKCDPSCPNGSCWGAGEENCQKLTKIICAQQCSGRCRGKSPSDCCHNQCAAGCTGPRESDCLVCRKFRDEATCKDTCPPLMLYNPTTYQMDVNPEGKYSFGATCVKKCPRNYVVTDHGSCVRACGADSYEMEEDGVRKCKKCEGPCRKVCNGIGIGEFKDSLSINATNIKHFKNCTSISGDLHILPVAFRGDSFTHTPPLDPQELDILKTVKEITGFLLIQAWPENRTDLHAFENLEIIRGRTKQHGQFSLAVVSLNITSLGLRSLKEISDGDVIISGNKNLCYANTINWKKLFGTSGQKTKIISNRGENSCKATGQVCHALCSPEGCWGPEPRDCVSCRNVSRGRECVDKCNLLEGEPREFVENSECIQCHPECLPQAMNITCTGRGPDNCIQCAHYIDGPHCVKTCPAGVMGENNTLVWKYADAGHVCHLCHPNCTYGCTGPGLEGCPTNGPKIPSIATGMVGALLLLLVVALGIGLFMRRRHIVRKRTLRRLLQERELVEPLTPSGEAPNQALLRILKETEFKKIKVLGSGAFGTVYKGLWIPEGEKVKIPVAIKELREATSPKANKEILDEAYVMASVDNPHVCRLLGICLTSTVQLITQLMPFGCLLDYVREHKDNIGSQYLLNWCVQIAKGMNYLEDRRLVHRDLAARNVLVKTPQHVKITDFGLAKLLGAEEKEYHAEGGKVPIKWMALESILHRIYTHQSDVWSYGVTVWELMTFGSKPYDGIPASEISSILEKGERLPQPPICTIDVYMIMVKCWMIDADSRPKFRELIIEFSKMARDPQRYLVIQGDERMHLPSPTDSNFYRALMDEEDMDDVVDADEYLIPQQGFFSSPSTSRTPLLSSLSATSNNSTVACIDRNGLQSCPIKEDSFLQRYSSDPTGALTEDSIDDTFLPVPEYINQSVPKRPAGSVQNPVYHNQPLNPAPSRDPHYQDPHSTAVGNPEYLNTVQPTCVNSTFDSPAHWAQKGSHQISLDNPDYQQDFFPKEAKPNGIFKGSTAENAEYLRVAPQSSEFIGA

T-24 [2] = assay: Induction of apoptosis in human T24 cells assessed as increase in apoptotic cells at 100 nM in presence of light by Annexin V/propidium iodide-stining based flow cytometry; type: functional, cell-based
UMUC3 [3] = assay: Induction of apoptosis in human UM-UC-3 cells assessed as increase in necrotic cells at 1 uM in presence of light by Annexin V/propidium iodide-stining based flow cytometry; type: functional, cell-based
UMUC3 [4] = assay: Induction of apoptosis in human UM-UC-3 cells assessed as increase in apoptotic cells at 1 uM in presence of light by Annexin V/propidium iodide-stining based flow cytometry; type: functional, cell-based
UMUC3 [5] = assay: Anti-tumor activity against human UM-UC-3 cells xenografted in SCID mouse assessed as tumor cure at 0.47 umol/kg, iv in presence of 135 J/cm2 light irradiation at 24 hrs post injection and measured at day 60; type: functional
Procedure, shortened: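 UMUC-3 cells implanted in right flank of SCID mice; at 4–5 mm tumors, PS given i.v. at 0.47 µmol/kg. Tumors exposed to 665 nm light, 135 J/cm2 at 75 mW/cm2, 24 h post-injection. Tumor regrowth monitored daily; mice euthanized at >400 mm3; tumor-free status scored at day 60.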

UMUC3 [6] = assay: Induction of apoptosis in human UM-UC-3 cells assessed as increase in necrotic cells at 100 nM in presence of light by Annexin V/propidium iodide-stining based flow cytometry; type: functional, cell-based
T-24 [7] = assay: Induction of apoptosis in human T24 cells assessed as increase in necrotic cells at 1 uM in presence of light by Annexin V/propidium iodide-stining based flow cytometry; type: functional, cell-based
UMUC3 [8] = assay: Induction of apoptosis in human UM-UC-3 cells assessed as increase in apoptotic cells at 100 nM in presence of light by Annexin V/propidium iodide-stining based flow cytometry; type: functional, cell-based
[9] = Drug accumulation in lysosomes of human UM-UC-3 cells at 500 nM formulated with 2% pluronic F-127 solution after 24 hrs by lysosphere green based fluorimetry; type: ADME, subcellular, Lysosome; settings: umuc3, 24 h, 0.5 µM
T-24 [10] = assay: Induction of apoptosis in human T24 cells assessed as increase in apoptotic cells at 1 uM in presence of light by Annexin V/propidium iodide-stining based flow cytometry; type: functional, cell-based
[11] = Induction of singlet oxygen generation in oxygen-free toluene solution at 670 nm assessed as decay rate constant of triplet excited state by femtosecond transient absorption spectroscopy; type: functional
[12] = Induction of singlet oxygen generation in oxygen-saturated toluene solution at 670 nm assessed as decay rate constant of triplet excited state by femtosecond transient absorption spectroscopy; type: functional
[13] = Drug uptake in human T24 cells xenografted in SCID mouse at 0.47 umol/kg formulated with 1% tween 80 solution and measured at 24 hrs post injection by IVIS analysis; type: ADME, cell-based, T-24; settings: in vivo
Procedure, shortened: (§1)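 SCID mice (3/group) bearing UMUC3 or T24 tumors of 4–5 mm injected with PS at 0.47 µmol/kg in Tween80 or Pluronic F-127. Tumor, liver and skin fluorescence followed by IVIS optical imaging (ex 675 nm, em 720) at several time points including 24 h.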

[14] = Induction of singlet oxygen generation assessed as energy transfer from the triplet chlorins to oxygen by femtosecond transient absorption spectroscopy; type: functional
[15] = Drug uptake in human UM-UC-3 cells xenografted in SCID mouse at 0.47 umol/kg formulated with 1% tween 80 solution and measured at 24 hrs post injection by IVIS analysis; type: ADME, cell-based, UMUC3; settings: in vivo; procedure, shortened: as §1
[16] = Induction of singlet oxygen generation in toluene solution in presence of oxygen at 670 nm assessed as decay rate constant of triplet excited state by femtosecond transient absorption spectroscopy; type: functional
[17] = Induction of singlet oxygen generation in Ar-saturated toluene solution at 670 nm assessed as decay rate constant of triplet excited state by femtosecond transient absorption spectroscopy; type: functional
[18] = Drug uptake in human UM-UC-3 cells xenografted in SCID mouse at 0.47 umol/kg formulated with 2% pluronic F-127 solution and measured at 24 hrs post injection by IVIS analysis; type: ADME, cell-based, UMUC3; settings: in vivo; procedure, shortened: as §1
[19] = Drug uptake in human T24 cells xenografted in SCID mouse at 0.47 umol/kg formulated with 2% pluronic F-127 solution and measured at 24 hrs post injection by IVIS analysis; type: ADME, cell-based, T-24; settings: in vivo; procedure, shortened: as §1
UMUC3 [20] = assay: Anti-tumor activity against human UM-UC-3 cells xenografted in SCID mouse assessed as tumor necrosis at 0.47 umol/kg, iv in presence of 135 J/cm2 light irradiation at 24 hrs post injection and measured at 72 hrs post light exposure; type: functional, organism-based

Row | Structure (SMILES) | inhibition [1] | Activity (T-24 [2]) | Activity (UMUC3 [3]) | Activity (UMUC3 [4]) | Activity (UMUC3 [5]) [%] | Activity (UMUC3 [6]) | Activity (T-24 [7]) | Activity (UMUC3 [8]) | Drug uptake [9] | Activity (T-24 [10]) | K [11] [×10⁴ /s] | K [12] [×10⁵ /s] | Drug uptake [13] | K [14] [×10⁹ /M/s] | Drug uptake [15] | K [16] [×10⁶ /s] | K [17] [×10⁴ /s] | Drug uptake [18] | Drug uptake [19] | Activity (UMUC3 [20])
1 | CCC1=C(C)c2cc3[nH]c(cc4nc(c5c6[nH]c(cc1n2)c(C)c6C(=O)C5)[C@@H](CCC(=O)OC)[C@@H]4C)c(C)c3C(C)OCc1cccc(I)c1 (some centres not stated) | inactive | inactive | Active | Active | 20 | Active | Active | Active | Active | Active | – | – | – | – | – | – | – | – | – | –
2 | CCC1=C(C)c2cc3[nH]c(cc4nc(c5c6[nH]c(cc1n2)c(C)c6C(=O)C5)[C@@H](CCC(=O)NCc1cccc(I)c1)[C@@H]4C)c(C)c3C(C)OCc1cccc(C#Cc2cccc(Nc3ncnc4cc(OCCOC)c(OCCOC)cc34)c2)c1 (some centres not stated) | Active | – | – | – | – | – | – | – | Active | – | 4.27 | 6.34 | Active | 3.17 | Active | 0.634 | 4.27 | Active | Active | inactive
